We go through 1 compound from ChEMBL document CHEMBL4842326, “Design, synthesis and biological evaluation of 3, 4-disubstituted-imidazolidine-2, 5-dione derivatives as HDAC6 selective inhibitors” (Eur J Med Chem, 2021).

Series [1] concerns KG-1. Kind of series: Antiproliferative activity against human KG-1 cells assessed as inhibition of cell proliferation after 48 hrs by MTT assay. Format: functional, cell-based. The settings on record: KG-1, 48 h. A digest of the protocol: (§1)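 Leukemia/myeloma lines grown in RPMI1640 with 10% FBS at 37 °C, 5% CO2; seeded at 3500–4000 cells/well, cultured overnight, then exposed to serial dilutions for 48 h.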
A general note: Tetrazolium assays rely on reduction of a dye to a coloured formazan, in cell work by metabolically active cells.

The subject of series [2] is HL-60. Description: Induction of apoptosis in human HL-60 cells assessed as viable cells at 3 uM after 48 hrs by Annexin V-FITC/propidium iodide staining based flow cytometric analysis (reference value: 93.4%). Format: functional. The settings on record: read-out: Activity. An outline of the steps: (§2)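 HL-60 cells (1 × 10^6/well) exposed 48 h to compound dilutions, collected, PBS-washed, resuspended in Annexin V-FITC binding buffer, stained with propidium iodide and Annexin V-FITC for 15 min, then analysed by flow cytometry.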
Background: In flow cytometry, cells or beads pass a laser one at a time.

Series [3] can be described thus: Cytotoxicity against human GEC1 cells assessed as decrease in cell viability after 48 hrs by MTT assay. Format: cell-based. The settings on record: GEC1, 48 h. An outline of the steps: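 Normal cells: HUVECs in RPMI1640 with 10% FBS plus 0.1% heparin, GEC-1 in RPMI1640 with 10% FBS. Seeded 8 h, then treated with serial dilutions for 48 h; 0.5% MTT for 4 h, supernatant removed, DMSO added, absorbance read at 570 nm.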

Series [4] has as its system HL-60. Kind of series: Induction of apoptosis in human HL-60 cells at 3 uM measured after 48 hrs by TUNEL staining based fluorescence microscopy. It is filed as functional, cell-based. A digest of the protocol:
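HL-60 cells (1 × 10^6/well) given 3 µM compound or vehicle (0.2% DMSO) for 48 h; washed in cold PBS, fixed in paraformaldehyde 30 min, permeabilised with 0.5% Triton X-100 for 5 min, labelled 60 min with FITC-12-dUTP plus terminal deoxynucleotidyl transferase, washed twice, green fluorescence imaged by microscopy.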

For series [5], the target named is T1, Protein deacetylase HDAC6 (Homo sapiens) (UniProt Q9UBN7).
T1 sequence (whole entry): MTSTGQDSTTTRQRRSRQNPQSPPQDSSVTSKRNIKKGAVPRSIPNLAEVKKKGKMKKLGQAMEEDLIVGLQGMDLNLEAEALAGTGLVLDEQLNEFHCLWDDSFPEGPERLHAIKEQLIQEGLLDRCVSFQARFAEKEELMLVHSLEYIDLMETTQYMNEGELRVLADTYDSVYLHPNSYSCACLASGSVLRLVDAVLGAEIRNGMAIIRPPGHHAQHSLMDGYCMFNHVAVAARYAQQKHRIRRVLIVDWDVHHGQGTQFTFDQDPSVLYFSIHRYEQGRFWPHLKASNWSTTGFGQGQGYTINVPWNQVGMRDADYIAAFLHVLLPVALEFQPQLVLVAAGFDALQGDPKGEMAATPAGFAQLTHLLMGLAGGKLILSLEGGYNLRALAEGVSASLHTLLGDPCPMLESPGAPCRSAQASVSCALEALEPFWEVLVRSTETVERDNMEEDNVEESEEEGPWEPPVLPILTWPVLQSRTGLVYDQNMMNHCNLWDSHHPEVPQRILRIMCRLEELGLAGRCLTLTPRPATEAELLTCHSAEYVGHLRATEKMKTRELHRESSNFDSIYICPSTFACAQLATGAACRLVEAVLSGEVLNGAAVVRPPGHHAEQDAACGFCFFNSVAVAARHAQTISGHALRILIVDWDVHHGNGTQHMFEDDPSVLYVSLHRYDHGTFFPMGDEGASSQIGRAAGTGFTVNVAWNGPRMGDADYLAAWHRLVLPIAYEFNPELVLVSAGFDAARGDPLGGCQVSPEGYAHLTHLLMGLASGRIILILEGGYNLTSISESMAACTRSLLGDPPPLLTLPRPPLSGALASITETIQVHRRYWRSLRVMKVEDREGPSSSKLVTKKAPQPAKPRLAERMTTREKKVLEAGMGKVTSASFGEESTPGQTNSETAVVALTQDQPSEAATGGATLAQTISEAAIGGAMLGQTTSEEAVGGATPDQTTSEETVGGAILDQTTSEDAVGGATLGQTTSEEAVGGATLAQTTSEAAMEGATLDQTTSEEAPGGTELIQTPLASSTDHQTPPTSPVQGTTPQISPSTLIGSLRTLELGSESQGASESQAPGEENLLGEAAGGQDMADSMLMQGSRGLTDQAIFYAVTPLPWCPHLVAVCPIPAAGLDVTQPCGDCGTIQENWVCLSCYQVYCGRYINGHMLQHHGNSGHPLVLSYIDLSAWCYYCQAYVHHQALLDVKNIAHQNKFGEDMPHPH
Kind of series: Inhibition of HDAC6 in human HL-60 cells assessed as increase in acetylation of alpha tubulin measured up to 24 hrs by Western blot analysis. It is filed as cell-based. The settings on record: time hrs <=24. A digest of the protocol:
(§3)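 HL-60 cells treated 12 h or 24 h, pelleted, lysed in RIPA with 1 mM PMSF on ice 30 min, cleared at 4 °C; lysates run on 12.5% SDS-PAGE, blotted to PVDF, blocked in 5% milk 1 h, probed overnight at 4 °C for acetyl-α-tubulin, acetyl-H3 and GAPDH, secondary 1 h, ECL detection.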
(Immunoblotting shows a protein as a band on a membrane.)

For series [6], the system named is HL-60. Kind of series: Induction of apoptosis in human HL-60 cells assessed as activation of caspase-3 at 3 uM measured by fluorescence assay. It is filed as functional, cell-based.
Series [7] has as its target T2, Protein deacetylase HDAC6 (Homo sapiens, UniProt Q9UBN7).
T2 sequence (Q9UBN7 whole entry): T1 sequence (whole entry)
Description: Inhibition of HDAC6 (unknown origin) using Ac-LeuGlyLy-s(Ac)-AMC as substrate preincubated for 10 mins followed by substrate addition and further incubated for 2 hrs by fluorescence microtiter plate reader assay.

The nature of series [8]: Stability of the compound in rabbit plasma assessed as decrease in compound degradation incubated up to 12 hrs by HPLC analysis. It is filed as ADME, cell-free, Oryctolagus cuniculus.
In series [9] the test system is HL-60. Description: Induction of apoptosis in human HL-60 cells assessed as necrotic cells at 3 uM after 48 hrs by Annexin V-FITC/propidium iodide staining based flow cytometric analysis (reference value: 0.017%). It is filed as functional. An outline of the steps: as §2
Series [10] concerns HL-60. Description: Induction of apoptosis in human HL-60 cells assessed as late apoptotic cells at 3 uM after 48 hrs by Annexin V-FITC/propidium iodide staining based flow cytometric analysis (reference value: 1.45%). It is filed as functional. An outline of the steps:
as §2

The species entered for series [11] is Homo sapiens. Kind of series: Selectivity ratio of IC50 for HDAC1 (unknown origin) to IC50 for HDAC6 (unknown origin).
Series [12] has as its target T1, Protein deacetylase HDAC6 (Homo sapiens). Kind of series: Inhibition of HDAC6 in human HL-60 cells assessed as increase in acetylation of alpha tubulin by Western blot analysis. Conditions: TDE = time-dependent effect. Format: cell-based. A digest of the protocol: as §3
In series [13] the test system is HL-60. Description: Induction of mitochondrial membrane potential depolarization in human HL-60 cells at 3 uM by fluorescence assay. Format: functional, cell-based. The settings on record: time hrs <=24, TDE = time-dependent effect. An outline of the steps: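 HL-60 cells (1 × 10^6) seeded overnight, exposed to compound or vehicle (0.2% DMSO) for the indicated times, then loaded with TMRE (100 nM) 30 min at 37 °C; washed three times in PBS, fluorescence read at Ex 540/Em 579 nm.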

The species named for series [14] is Homo sapiens. Kind of series: Selectivity ratio of IC50 for HDAC2 (unknown origin) to IC50 for HDAC6 (unknown origin).
Series [15] concerns HEL. Kind of series: Antiproliferative activity against human HEL cells assessed as inhibition of cell proliferation after 48 hrs by MTT assay. Format: functional, cell-based. An outline of the steps:
as §1

Series [16] concerns HL-60. Kind of series: Induction of apoptosis in human HL-60 cells assessed as early apoptotic cells at 3 uM after 48 hrs by Annexin V-FITC/propidium iodide staining based flow cytometric analysis (reference value: […]%). It is filed as functional.

Calls of active or inactive are those of the source. The rule behind the calls is not given here.

As to `O=C(NO)c1ccc(CN2C(=O)C(Cc3ccccc3)N(Cc3cccnc3)C2=O)cc1` (racemic), the 50% inhibitory concentration (IC50) (commonly the concentration that inhibits the measured activity by half) in series [1] amounted to 7.04 µM; in series [3], 68.2 µM; in [7] it was 0.0021 µM; in [15], 4.58 µM. Further, the viability at 3 µM in [2] amounted to 79.4%. The outcome in series [4] and in series [6] was Active. The figures for the inhibition entry in [5] and in [12] were “Dose-Dependent Effect” and “Tde”, respectively. Besides, the Stabilty entry in series [8] was “Stable”. In addition, the Activity in [9] was 0.035%; in [10], 10%; in series [13], “Tde”; in [16], 10.5%. The Ratio IC50 was 5540 in [11] and 5860 in series [14].
